Assay results as given in ChEMBL document CHEMBL5107939, “Optimization of brain-penetrant picolinamide derived leucine-rich repeat kinase 2 (LRRK2) inhibitors” (RSC Med Chem, 2021).

Legend:
[1] = target: T1, Leucine-rich repeat serine/threonine-protein kinase 2 (Homo sapiens, UniProt Q5S007, G2019S); experiment: Inhibition of human LRRK2 G2019S mutant expressed in human SH-SY5Y cells assessed as inhibition of tetracycline induced LRRK2 phosphorylation at Ser935 residue incubated for 90 mins by MSD assay; format: cell-based
In short: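 SH-SY5Y neuroblastoma cells carrying LRRK2 G2019S, grown in DMEM/F-12 with GlutaMax, 10% Tet-free FBS, nonessential amino acids and pen-strep at 37 °C, 5% CO2. Expression induced with Tet (2 µg/ml) 48-72 h before treatment. Compound exposure 90 min. Lysates captured on anti-LRRK2-coated MSD plates, probed for pSer935 or total LRRK2 with Sulfo-Tag read-out. IC50 from standard 4P fit of % inhibition.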

[2] = In vivo inhibition of LRRK2 in CD rat assessed as reduction in serine 935 phosphorylated LRRK2 in striatum at 10 mg/kg, po and measured after 2 hrs by MSD immunoassay; format: functional
In short: (§1)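 Male CD rats (125-150 g) dosed orally with compound suspended in 10% Tween 80 (5 mL/kg) or vehicle, euthanized by CO2 2 h later; striatum dissected, frozen on dry ice; pSer935 LRRK2 measured by MSD immunoassay as pSer935/total LRRK2 ratio, mean ± S.E.M.; one-way ANOVA with Dunnett's post hoc test.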

[3] = Oral bioavailability in Beagle dog and measured upto 24 hrs by LC-MS/MS analysis; format: ADME, organism-based, Canis lupus familiaris; conditions: in vivo
[4] = target: Adenosine receptor A2a (Homo sapiens) (UniProt P29274); experiment: Inhibition of human adenosine A2A receptor at 10 uM by radioligand binding assay
In short: (§2)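 Single-concentration radioligand binding screen (Eurofins Panlabs); IC50 by non-linear least-squares regression; Ki via Cheng-Prusoff from observed IC50, radioligand concentration and historical KD; Hill coefficient reported.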

[5] = Mutagenicity in Salmonella typhimurium TA98 at 30 to 5000 ug in presence of S9 metabolic activation system for 48 hrs by ames test; format: toxicity, Salmonella enterica subsp. enterica serovar Typhimurium; conditions: dose 30-5000 µg
In short: (§3)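 Plate incorporation Ames test with S9 from phenobarbital/beta-naphthoflavone-induced male Wistar Han rat liver; 30, 100, 300, 1000, 3000, 5000 µg/plate; triplicate minimal glucose agar plates with trace histidine; 48 h at 37 °C; positive if 2-fold revertant increase over vehicle with dose relation.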

[6] = Intrinsic clearance in po dosed Beagle dog and measured upto 24 hrs by LC-MS/MS analysis; format: ADME, organism-based, Canis lupus familiaris; conditions: in vivo
[7] = species on record: Cavia porcellus; experiment: Inhibition of guinea pig adenosine transporter at 1 uM by radioligand binding assay; in short: as §2
[8] = Oral bioavailability in CD rat measured after 120 mins by LC-MS/MS analysis; format: ADME, organism-based; conditions: in vivo
[9] = target: Sodium channel protein type 5 subunit alpha (Homo sapiens, UniProt Q14524); experiment: Inhibition of human NaV1.5 expressed in HEK293 by PatchXpress automated patch clamp assay; format: cell-based
[10] = Brain to plasma permeability coefficient, Kp in CD rat plasma assessed as unbound fraction at 3 to 100 mg/kg, po and measured after 2 hrs by LC/MS/MS analysis; format: ADME, organism-based; conditions: in vivo, dose 3-100 mg/kg
[11] = Mutagenicity in Salmonella typhimurium TA1535 at 30 to 5000 ug in presence of S9 metabolic activation system for 48 hrs by ames test; format: toxicity, Salmonella enterica subsp. enterica serovar Typhimurium; conditions: in vitro, dose 30-5000 µg; in short: as §3
[12] = Inhibition of calcium channel (unknown origin); design: species or system Homo sapiens
[13] = target: Substance-P receptor (Homo sapiens) (UniProt P25103); experiment: Inhibition of human tachykinin NK1 receptor at 10 uM by radioligand binding assay; in short: as §2
[14] = species on record: Homo sapiens; experiment: Selectivity of inhibition of human LRRK2 to human IRAK4
[15] = In vivo inhibition of LRRK2 in CD rat assessed as reduction in serine 935 phosphorylated LRRK2 in striatum at 30 mg/kg, po and measured after 2 hrs by MSD immunoassay; format: functional; in short: as §1
[16] = Mutagenicity in Salmonella typhimurium TA100 at 30 to 5000 ug in presence of S9 metabolic activation system for 48 hrs by ames test; format: toxicity, Salmonella enterica subsp. enterica serovar Typhimurium; conditions: dose 30-5000 µg; in short: as §3
[17] = Intrinsic clearance in po dosed CD rat measured after 120 mins by LC-MS/MS analysis; format: ADME, organism-based; conditions: in vivo, 2 h
[18] = species on record: Homo sapiens; experiment: Selectivity ratio, ratio of IC50 for inhibition of CLK2 (unknown origin) to IC50 for inhibition of recombinant human GST20 tagged truncated LRRK2 G2019S mutant
[19] = target: Voltage-gated inwardly rectifying potassium channel KCNH2 (Homo sapiens, UniProt Q12809); experiment: Inhibition of human ERG tail current in cells at -80 mV holding potential by PatchXpress automated patch clamp assay; format: toxicity
[20] = target: Dual specificity protein kinase CLK2 (Homo sapiens, UniProt P49760); experiment: Inhibition of CLK2 (unknown origin) assessed as substrate phosphorylation using coumarin and fluorescein-labeled peptide as substrate incubated for 1 hr by Z'-LYTE kinase assay
In short: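 CLK2 Z'-LYTE coupled-enzyme kit format, 10-point titration from DMSO; enzyme, substrate and compound reacted 1 h at ambient temperature; after development solution, read at excitation 400 nm; activity from coumarin 445 nm/fluorescein 520 nm emission ratio.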

[21] = MRT in po dosed Beagle dog and measured upto 24 hrs by LC-MS/MS analysis; format: ADME, organism-based, Canis lupus familiaris; conditions: in vivo
[22] = Toxicity in CD rat assessed micronucleus induction in bone marrow at 50 to 100 mg/kg, po BID administered for 4 days; format: organism-based; conditions: in vivo, 96 h, dose 50-100 mg/kg, time 4 day
[23] = species on record: Homo sapiens; experiment: Selectivity of inhibition of human LRRK2 to human CLK2
[24] = Drug metabolism in rat hepatocytes assessed as (R)-2-(1-(4-amino-5-(trifluoromethyl)pyridin-2-yl)pyrrolidin-3-yl)propan-2-ol metabolite formation compound at 0.3 uM and measured after 120 mins by LC-MS/MS analysis; format: ADME, cell-based, Hepatocyte; conditions: 2 h
[25] = Toxicity in CD rat assessed clinical signs of toxicity at 50 to 100 mg/kg, po BID administered for 4 days; format: organism-based; conditions: in vivo, 96 h, dose 50-100 mg/kg, time 4 day
[26] = Plasma clearance in po dosed Beagle dog and measured upto 24 hrs by LC-MS/MS analysis; format: ADME, organism-based, Canis lupus familiaris
[27] = target: T2, Adenosine receptor A1 (Homo sapiens) (UniProt P30542); experiment: Inhibition of human adenosine A1 receptor at 10 uM by radioligand binding assay; in short: as §2
T2 sequence (whole entry): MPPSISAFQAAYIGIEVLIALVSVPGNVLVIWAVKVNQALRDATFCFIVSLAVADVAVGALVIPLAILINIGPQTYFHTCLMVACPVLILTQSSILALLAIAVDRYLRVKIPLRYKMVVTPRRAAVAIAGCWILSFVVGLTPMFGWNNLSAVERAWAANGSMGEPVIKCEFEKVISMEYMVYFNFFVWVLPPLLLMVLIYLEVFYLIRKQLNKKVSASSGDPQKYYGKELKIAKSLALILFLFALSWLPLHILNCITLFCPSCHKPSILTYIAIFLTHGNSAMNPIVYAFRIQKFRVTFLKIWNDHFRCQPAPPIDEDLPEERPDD

[28] = target: T1, Leucine-rich repeat serine/threonine-protein kinase 2; experiment: Inhibition of recombinant human GST20 tagged truncated LRRK2 G2019S mutant assessed as substrate phosphorylation preincubated for 15 mins followed by substrate addition and measured after 90 mins using fluorescein-labeled LRRK2tide as substrate in presence of ATP by TR-FRET based Lanthascreen kinase activity assay
In short: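 Enzyme 1.25 nM in 50 mM Tris pH 8.5, 10 mM MgCl2, 0.01% Brij-35, 1 mM EGTA, 2 mM DTT, 0.05 mM orthovanadate. Compound (top 9.99 µM in DMSO, ten-point serial dilution) preincubated 15 min at RT. […] Stopped with EDTA plus 2 nM Tb anti-pERM, 1 h RT. 520/495 nm ratio read. IC50 from 4-parameter logistic fit, mean of several runs.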

[29] = species on record: Homo sapiens; experiment: Selectivity of inhibition of human LRRK2 to human MINK1
[30] = Drug metabolism in human hepatocytes assessed as (R)-2-(1-(4-amino-5-(trifluoromethyl)pyridin-2-yl)pyrrolidin-3-yl)propan-2-ol metabolite formation compound at 0.3 uM and measured after 120 mins by LC-MS/MS analysis; format: ADME, cell-based, Hepatocyte; conditions: 2 h
[31] = In vivo inhibition of LRRK2 in CD rat assessed as reduction in serine 935 phosphorylated LRRK2 in striatum at 3 mg/kg, po and measured after 2 hrs by MSD immunoassay; format: functional; in short: as §1
[32] = Plasma clearance in po dosed CD rat measured after 120 mins by LC-MS/MS analysis; format: ADME, organism-based
[33] = system: P-gp (rat Mdr1a) (Homo sapiens); experiment: Substrate activity at P-gp (unknown origin) expressed in LLC-PK1 cells transfected with rat Mdr1a assessed as apparent permeability at 0.1 uM incubated for 3 hrs by LC-MSMS analysis; format: ADME, cell-based
[34] = In vivo inhibition of LRRK2 in CD rat assessed as reduction in serine 935 phosphorylated LRRK2 in striatum at 100 mg/kg, po and measured after 2 hrs by MSD immunoassay; format: functional; in short: as §1
[35] = MRT in po dosed CD rat measured after 120 mins by LC-MS/MS analysis; format: ADME, organism-based; conditions: in vivo

T1 sequence (Q5S007 whole entry G2019S): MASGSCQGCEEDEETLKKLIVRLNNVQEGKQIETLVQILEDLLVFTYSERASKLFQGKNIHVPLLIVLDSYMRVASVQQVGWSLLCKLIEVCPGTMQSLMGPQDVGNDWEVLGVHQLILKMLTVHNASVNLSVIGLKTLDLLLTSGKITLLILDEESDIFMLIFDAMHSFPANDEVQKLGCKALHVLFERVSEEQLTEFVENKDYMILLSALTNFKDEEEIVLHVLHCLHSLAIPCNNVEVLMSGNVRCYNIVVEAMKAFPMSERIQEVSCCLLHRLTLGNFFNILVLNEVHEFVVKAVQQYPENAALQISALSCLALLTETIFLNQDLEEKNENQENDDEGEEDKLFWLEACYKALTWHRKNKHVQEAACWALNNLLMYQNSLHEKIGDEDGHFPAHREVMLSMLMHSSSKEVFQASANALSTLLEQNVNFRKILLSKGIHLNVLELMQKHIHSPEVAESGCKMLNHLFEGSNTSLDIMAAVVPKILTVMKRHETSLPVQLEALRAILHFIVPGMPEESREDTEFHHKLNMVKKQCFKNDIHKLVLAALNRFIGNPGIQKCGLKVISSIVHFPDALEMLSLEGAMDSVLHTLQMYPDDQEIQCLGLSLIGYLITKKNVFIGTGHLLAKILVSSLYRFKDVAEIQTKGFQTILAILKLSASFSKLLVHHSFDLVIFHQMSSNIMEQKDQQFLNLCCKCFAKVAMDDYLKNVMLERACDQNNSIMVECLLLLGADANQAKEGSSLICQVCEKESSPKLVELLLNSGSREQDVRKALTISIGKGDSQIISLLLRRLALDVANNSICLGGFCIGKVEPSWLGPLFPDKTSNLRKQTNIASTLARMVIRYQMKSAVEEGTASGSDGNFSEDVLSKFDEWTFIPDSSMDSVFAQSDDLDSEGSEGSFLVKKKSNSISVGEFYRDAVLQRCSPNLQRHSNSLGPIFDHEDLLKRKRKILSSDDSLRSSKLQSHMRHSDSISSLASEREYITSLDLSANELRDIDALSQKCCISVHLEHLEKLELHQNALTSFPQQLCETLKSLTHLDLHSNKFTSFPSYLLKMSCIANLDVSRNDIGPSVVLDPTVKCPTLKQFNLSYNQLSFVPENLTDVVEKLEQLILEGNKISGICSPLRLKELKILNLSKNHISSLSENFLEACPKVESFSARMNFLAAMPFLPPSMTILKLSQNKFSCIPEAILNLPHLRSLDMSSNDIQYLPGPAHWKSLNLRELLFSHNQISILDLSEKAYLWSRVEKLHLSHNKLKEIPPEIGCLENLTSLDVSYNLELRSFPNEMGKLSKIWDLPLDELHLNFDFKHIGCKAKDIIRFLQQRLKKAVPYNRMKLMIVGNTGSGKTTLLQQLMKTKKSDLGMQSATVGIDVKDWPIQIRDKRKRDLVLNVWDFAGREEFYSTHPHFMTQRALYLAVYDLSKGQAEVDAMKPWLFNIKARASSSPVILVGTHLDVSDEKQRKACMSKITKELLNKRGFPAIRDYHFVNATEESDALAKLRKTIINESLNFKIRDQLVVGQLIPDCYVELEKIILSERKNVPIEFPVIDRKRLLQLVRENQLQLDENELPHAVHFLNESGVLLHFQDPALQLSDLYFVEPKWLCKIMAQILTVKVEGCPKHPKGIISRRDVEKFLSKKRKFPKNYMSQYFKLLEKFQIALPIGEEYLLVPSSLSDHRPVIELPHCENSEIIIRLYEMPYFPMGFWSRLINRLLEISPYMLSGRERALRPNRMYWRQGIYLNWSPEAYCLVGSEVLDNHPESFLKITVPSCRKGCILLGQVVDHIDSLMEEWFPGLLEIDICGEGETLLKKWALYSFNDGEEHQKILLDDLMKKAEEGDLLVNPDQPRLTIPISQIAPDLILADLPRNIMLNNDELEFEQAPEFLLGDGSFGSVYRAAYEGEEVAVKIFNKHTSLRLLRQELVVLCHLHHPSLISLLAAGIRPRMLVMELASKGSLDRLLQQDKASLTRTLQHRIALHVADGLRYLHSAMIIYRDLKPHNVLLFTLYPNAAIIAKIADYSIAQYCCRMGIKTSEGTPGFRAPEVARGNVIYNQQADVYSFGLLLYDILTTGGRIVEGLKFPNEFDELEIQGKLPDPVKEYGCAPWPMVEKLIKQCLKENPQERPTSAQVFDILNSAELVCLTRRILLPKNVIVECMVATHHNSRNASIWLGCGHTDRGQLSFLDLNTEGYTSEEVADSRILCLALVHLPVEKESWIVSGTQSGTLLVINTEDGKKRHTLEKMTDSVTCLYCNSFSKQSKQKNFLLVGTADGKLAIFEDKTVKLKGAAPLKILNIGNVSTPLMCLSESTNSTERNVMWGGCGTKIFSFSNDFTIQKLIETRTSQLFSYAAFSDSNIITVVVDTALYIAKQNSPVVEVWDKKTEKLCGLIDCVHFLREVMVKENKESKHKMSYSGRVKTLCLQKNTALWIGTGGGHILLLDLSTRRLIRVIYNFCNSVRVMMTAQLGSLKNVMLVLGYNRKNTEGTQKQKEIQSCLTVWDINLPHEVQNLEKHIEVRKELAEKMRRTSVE
Sequence of Dual specificity protein kinase CLK2 (P49760 whole entry): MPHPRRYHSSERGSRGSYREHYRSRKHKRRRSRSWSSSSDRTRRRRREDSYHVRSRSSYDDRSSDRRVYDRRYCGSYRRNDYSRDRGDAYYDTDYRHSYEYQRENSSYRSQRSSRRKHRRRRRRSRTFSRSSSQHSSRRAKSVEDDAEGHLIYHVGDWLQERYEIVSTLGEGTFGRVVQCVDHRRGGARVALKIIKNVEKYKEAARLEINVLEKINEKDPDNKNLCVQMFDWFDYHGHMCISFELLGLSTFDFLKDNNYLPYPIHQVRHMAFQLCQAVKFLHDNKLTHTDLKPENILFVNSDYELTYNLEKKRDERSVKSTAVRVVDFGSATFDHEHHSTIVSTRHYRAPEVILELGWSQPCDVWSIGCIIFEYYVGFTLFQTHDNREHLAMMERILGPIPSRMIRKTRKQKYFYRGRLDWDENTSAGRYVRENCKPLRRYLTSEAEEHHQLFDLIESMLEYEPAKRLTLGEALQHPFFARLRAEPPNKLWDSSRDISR
Sequence of Adenosine receptor A2a (Homo sapiens) (P29274 whole entry): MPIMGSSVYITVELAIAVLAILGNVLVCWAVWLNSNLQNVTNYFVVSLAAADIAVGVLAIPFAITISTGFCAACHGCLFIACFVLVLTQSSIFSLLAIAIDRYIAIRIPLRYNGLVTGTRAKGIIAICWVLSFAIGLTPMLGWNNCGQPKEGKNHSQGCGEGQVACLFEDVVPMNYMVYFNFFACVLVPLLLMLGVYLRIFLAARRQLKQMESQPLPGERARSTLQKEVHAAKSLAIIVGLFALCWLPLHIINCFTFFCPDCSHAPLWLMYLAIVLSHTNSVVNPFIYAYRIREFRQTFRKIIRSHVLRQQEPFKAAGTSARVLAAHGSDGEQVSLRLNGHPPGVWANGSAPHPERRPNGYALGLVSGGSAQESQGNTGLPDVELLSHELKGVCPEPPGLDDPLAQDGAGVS
Sequence of Voltage-gated inwardly rectifying potassium channel KCNH2 (Q12809 whole entry): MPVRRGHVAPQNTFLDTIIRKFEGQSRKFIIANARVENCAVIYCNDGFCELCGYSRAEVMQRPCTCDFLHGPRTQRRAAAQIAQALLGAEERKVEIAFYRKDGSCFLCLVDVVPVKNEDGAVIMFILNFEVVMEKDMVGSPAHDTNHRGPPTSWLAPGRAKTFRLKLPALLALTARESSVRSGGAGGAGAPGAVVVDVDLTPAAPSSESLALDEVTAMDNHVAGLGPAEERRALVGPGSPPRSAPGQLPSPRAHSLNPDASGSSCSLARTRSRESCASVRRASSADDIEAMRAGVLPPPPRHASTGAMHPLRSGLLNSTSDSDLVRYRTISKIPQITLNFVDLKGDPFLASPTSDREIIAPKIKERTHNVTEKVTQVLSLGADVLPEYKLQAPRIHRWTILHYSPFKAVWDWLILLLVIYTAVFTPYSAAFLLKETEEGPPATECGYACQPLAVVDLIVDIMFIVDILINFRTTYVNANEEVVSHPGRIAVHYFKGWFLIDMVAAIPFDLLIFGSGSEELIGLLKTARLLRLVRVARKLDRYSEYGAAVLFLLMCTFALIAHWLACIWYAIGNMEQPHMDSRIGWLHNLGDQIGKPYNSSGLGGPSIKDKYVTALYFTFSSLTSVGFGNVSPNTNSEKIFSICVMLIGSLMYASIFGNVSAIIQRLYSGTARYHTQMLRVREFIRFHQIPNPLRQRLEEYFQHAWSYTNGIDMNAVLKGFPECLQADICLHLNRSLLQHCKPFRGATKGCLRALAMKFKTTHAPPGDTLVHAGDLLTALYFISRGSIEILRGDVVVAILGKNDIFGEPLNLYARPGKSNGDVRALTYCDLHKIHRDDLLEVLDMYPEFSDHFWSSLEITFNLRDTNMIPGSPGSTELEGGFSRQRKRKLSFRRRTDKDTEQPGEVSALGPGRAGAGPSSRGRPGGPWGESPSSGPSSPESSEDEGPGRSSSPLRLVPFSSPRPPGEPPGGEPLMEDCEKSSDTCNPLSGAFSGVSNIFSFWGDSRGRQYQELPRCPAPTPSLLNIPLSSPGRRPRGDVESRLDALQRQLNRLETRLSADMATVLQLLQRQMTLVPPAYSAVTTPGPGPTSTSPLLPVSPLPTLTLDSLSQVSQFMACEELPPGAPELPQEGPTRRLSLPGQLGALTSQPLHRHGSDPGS
Sequence of Substance-P receptor (Homo sapiens) (P25103 whole entry): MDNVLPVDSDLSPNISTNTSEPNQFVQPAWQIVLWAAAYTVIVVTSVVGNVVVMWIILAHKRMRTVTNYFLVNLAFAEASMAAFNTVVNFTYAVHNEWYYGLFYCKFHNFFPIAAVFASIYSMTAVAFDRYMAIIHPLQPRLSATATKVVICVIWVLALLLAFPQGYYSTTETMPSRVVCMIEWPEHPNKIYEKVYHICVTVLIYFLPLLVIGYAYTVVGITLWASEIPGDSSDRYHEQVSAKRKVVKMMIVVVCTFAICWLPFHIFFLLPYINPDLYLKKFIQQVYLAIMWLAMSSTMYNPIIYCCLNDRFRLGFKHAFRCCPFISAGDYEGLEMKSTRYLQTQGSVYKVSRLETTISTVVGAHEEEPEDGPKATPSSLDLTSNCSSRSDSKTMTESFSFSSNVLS

IC50 [1]: 0.0025 µM
bioavailability [3]: 43%
inhibition [4]: > 50%
CL [6]: 14531 mL/min/kg
inhibition [7]: > 50%
bioavailability [8]: 16%
Kp [10]: 0.6
IC50 [12]: 21.8 µM
inhibition [13]: > 50%
Selectivity ratio [14]: > 100
CL [17]: 5722 mL/min/kg
Ratio IC50 [18]: 63
IC50 [20]: 0.063 µM
MRT [21]: 3.6 h
Selectivity ratio [23]: > 100
Drug metabolism [24]: Metabolite_Detected
CL/F [26]: 15 mL/min/kg
inhibition [27]: > 50%
IC50 [28]: 0.001 µM
Selectivity ratio [29]: > 100
Drug metabolism [30]: Metabolite_Detected
CL/F [32]: 10 mL/min/kg
Papp at 3 h, 0.1 µM [33]: 35 ×10⁻⁶ cm/s
MRT [35]: 5.2 h
Structure (SMILES): Cn1cc(-c2cccc(C(=O)Nc3cc(N4CC[C@@H](C(C)(C)O)C4)ncc3C(F)(F)F)n2)cn1
inhibition in vivo at 10 mg/kg [2]: 13%
Activity [5]: Non-Toxic
IC50 [9]: 29.9 µM
Activity [11]: Non-Toxic
inhibition in vivo at 30 mg/kg [15]: 35%
Activity [16]: Non-Toxic
IC50 [19]: 7.6 µM
Activity [22]: Non-Toxic
Activity [25]: Non-Toxic
inhibition in vivo at 3 mg/kg [31]: 2%
inhibition in vivo at 100 mg/kg [34]: 56%
